Laboratory results from publication PMC5125022 (ACS chemical neuroscience, 2016).
Values joined by “and” are separate entries in the source; they are usually repeats but may differ in a detail not shown here. Equal values may be shown once. Read-outs that look alike come from different tables or passages of the source.

Experiments:
KOR [1] = target: T1, KOR (Homo sapiens, UniProt P41145); assay: [35S]GTPγS-binding assay in KOR-expressing CHO cell line; format: biochemical
Outline: (§1)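 CHO-cell membranes expressing DOR or KOR (10 µg protein) were incubated for 90 min at 30 °C in assay buffer. The mix held 10 µM GDP, 0.1 nM [35S]GTPγS, and varying test compound or a 3 µM full-agonist reference (SNC80 for DOR, U50,488H for KOR). Nonspecific binding used 10 µM unlabeled GTPγS. Reactions were stopped by rapid vacuum filtration through glass-fibre filters, and bound radioactivity was read by liquid scintillation. Assays ran in triplicate, with 3 independent determinations. EC50 and Emax came from nonlinear one-site fits.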

[2] = system: Longitudinal Muscle Myenteric Plexus (LMMP) preparations from the guinea pig ileum; assay: Electrical field stimulated contractions in LMMP preparations; format: cell-based; details: Figure 8A
Swiss Webster mice [3] = assay: Acetic acid induced writhing assay; format: in vivo, mouse
Swiss Webster mice [4] = assay: Warm water tail immersion; format: in vivo, mouse
Swiss Webster mice [5] = assay: Colonic bead expulsion assay; format: in vivo, mouse
KOR [6] = target: T1, KOR; assay: Competitive radioligand binding, KOR; details: ratio of Ki KOR / Ki MOR
Outline: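 Membranes from CHO cells stably expressing a single opioid receptor were incubated with test compound at various concentrations and either [3H]naloxone (MOR) or [3H]norBNI (KOR) for 1 h at 30 °C. Specific binding was the difference between binding without and with 10 µM naltrexone. IC50 came from linear regression of Hill plots, and Ki from Cheng-Prusoff. Selectivity is the KOR Ki/MOR Ki ratio, from three independent experiments.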

[7] = system: circular muscle of the mouse colon; format: cell-based; details: for Inhibition of morphine-induced contractions: 1 nM antagonist, distal or proximal colon, data not shown; for Antagonism of morphine effects: Figure 6A; for Contractions induced by compound alone: concentrations up to 30 μM, distal and proximal colon preparations
MOR [8] = target: T2, MOR (Mus musculus, UniProt P42866); assay: [35S]GTPγS-binding assay in low MOR-expressing CHO cell line; format: biochemical
Outline: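 Low-MOR-expressing CHO cell material was incubated for 90 min at 30 °C with varying test compound or 3 µM DAMGO (full-agonist reference). Nonspecific binding used 10 µM unlabeled GTPγS. Reactions were stopped by GF/B vacuum filtration, and bound radioactivity was read by scintillation counting. Triplicates gave 3 independent determinations. EC50 and Emax came from nonlinear one-site fits.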

DOR = DOR (Homo sapiens, UniProt P41143); assay: [35S]GTPγS-binding assay in DOR-expressing CHO cell line; format: biochemical
Outline: as §1

Swiss Webster mice [9] = assay: Charcoal gavage intestinal motility assay; format: in vivo, mouse
MOR [10] = target: T2, MOR; details: Emax relative to full agonist DAMGO (100%), ref 9b; cited from earlier work
KOR [11] = target: T1, KOR; details: ref 9b, cited from earlier work
[12] = Emax relative to full agonist U50,488H (100%)
[13] = 10 nM antagonist, proximal colon, Figure 6C
[14] = 100 nM antagonist, distal colon, Figure 6B

## 1-Benzyl-17-Cyclopropylmethyl-3,14β-dihydroxy-4,5α-epoxy-6β-[(4'-pyridyl)acetamido]morphinan [BNAP]
KOR [1]; [12]
  % max of agonist: 45.9 ± 1.7%
KOR [1]; [35S]GTPγS binding
  EC50: 2.9 ± 1.1 nM
[2]
  pIC50 for inhibition of EFS contractions: 7.86 ± 0.07
Swiss Webster mice [3]; mice with 5-day 75 mg morphine pellet, Figure 9B
  Activity in hypernociceptive model of visceral pain: active at three fold lower concentration
Swiss Webster mice [3]; s.c., naive mice, Figure 9A
  Number of writhes: dose dependently reduced the number of writhes
Swiss Webster mice [4]; 1.0 μg/5 μL ICV, compared to morphine alone, mice, Figure 4
  Antinociceptive effect of compound alone: did not produce significant antinociception
Swiss Webster mice [4]; 10 mg/kg s.c., any morphine dose tested, mice, Figure 3
  Antagonism of morphine antinociception: did not significantly antagonize morphine antinociception
Swiss Webster mice [4]; 10 mg/kg s.c., mice, Figure 3
  Antinociceptive effect of compound alone: did not produce significant antinociceptive effects
Swiss Webster mice [4]; ICV, increasing concentrations, mice, Figure 4
  Reversal of morphine antinociception: dose dependent reversal of morphine antinociception
Swiss Webster mice [4]; ICV, mice, Figure 4
  Dose giving complete reversal of morphine antinociception: 0.3 μg/5 μL
Swiss Webster mice [5]; BNAP alone 10 mg/kg, mice (naive 17 min)
  Bead expulsion time: 43 min
Swiss Webster mice [5]; given with morphine or 5 or 15 min before morphine
  Antagonism of morphine's effect on bead expulsion: no significant antagonism of morphine's effects was observed
KOR [6]
  Selectivity (κ/μ): 4.6 (κ/μ)
[7]
  Inhibition of morphine-induced contractions: neither NAP nor BNAP showed significant inhibition
  Contractions induced by compound alone: Neither BNAP nor NAP alone at concentrations up to 30 μM induced contractions
[7]; 10 nM antagonist, distal colon
  Antagonism of morphine effects: neither NAP nor BNAP showed significant antagonism
[7]; [13]
  Morphine pD2 in the presence of antagonist: 5.9
[7]; [14]
  Morphine pD2 in the presence of antagonist: 5.2
[7]; 100 nM versus 10 nM antagonist, proximal colon
  Change of morphine pD2 on raising the antagonist concentration: no further reduction of the morphine pD2
MOR [8]; Emax relative to full agonist DAMGO (100%)
  % max of agonist: 14.6% and 14.6 ± 0.9%
MOR [8]; [35S]GTPγS binding
  EC50: 4.84 nM and 4.8 nM
DOR; Emax relative to full agonist SNC80 (100%)
  % max of agonist: 9.2 ± 2.2%
DOR; [35S]GTPγS binding
  EC50: 108 ± 69 nM
Swiss Webster mice [9]; charcoal gavage, mice, Figure 7B
  Decrease of intestinal motility: 1.5 fold
Swiss Webster mice [9]; mice
  Reversal of morphine induced inhibition of intestinal motility: unable to reverse morphine induced inhibition of intestinal motility

## O=C(N[C@@H]1CC[C@@]2(O)[C@H]3Cc4ccc(O)c5c4[C@@]2(CCN3CC2CC2)[C@H]1O5)c1ccncc1 [NAP, 17-Cyclopropylmethyl-3,14beta-dihydroxy-4,5alpha-epoxy-6beta-(4'-pyridylcarboxamido)morphinan, reference compound]
MOR [10]
  % max of agonist: 22.72 ± 0.84% and 22.7 ± 0.8%
[7]
  Inhibition of morphine-induced contractions: neither NAP nor BNAP showed significant inhibition
  Contractions induced by compound alone: Neither BNAP nor NAP alone at concentrations up to 30 μM induced contractions
[7]; 10 nM antagonist, distal colon
  Antagonism of morphine effects: neither NAP nor BNAP showed significant antagonism
[7]; [13]
  Morphine pD2 in the presence of antagonist: 5.9
[7]; [14]
  Morphine pD2 in the presence of antagonist: 5.3
KOR [11]; [12]
  % max of agonist: 45.5 ± 4.4%
KOR [11]; [35S]GTPγS binding
  EC50: 28.8 ± 14.4 nM

## CN1CC[C@]23c4c5ccc(O)c4O[C@H]2[C@@H](O)C=C[C@H]3[C@H]1C5 [morphine, Morphine, reference compound]
Swiss Webster mice [4]; mouse, in vivo
  Antinociception: dose dependently induced antinociception
Swiss Webster mice [5]; mouse, in vivo
  Bead expulsion time: 75 min
Swiss Webster mice [9]; mouse, in vivo
  Decrease of intestinal motility: 3 fold

## DAMGO [reference compound]
[2]
  pIC50 for inhibition of EFS contractions: 7.67 ± 0.03
